# Compound activity: PubChem, several laboratories
# SKKanGAS inh: S. pyogenes SKKanGAS growth inhibitors in kanamycin, primary screen, streptokinase expression inhibitor project, SKKanGAS strain, BacTiter-Glo luminescence; 6 h; inhibition, % at 7.5 µM; actives 1.3% (n = 300,000);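 active = mean replicate score, as percent of positive control median, at least 50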;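 note: strain carries kanamycin resistance gene driven by streptokinase promoter and grows in 40 µg/ml kanamycin; loss of luminescence reflects streptokinase promoter inhibition or plain growth inhibition; 0% = median of DMSO wells and 100% = positive control at its reference dose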
# aSyn UTR inh: MLPCN primary screen, SNCA 5' untranslated region; alpha-synuclein 5'UTR reporter, inhibitor activity; inhibition, % (tested at 7.5 µM); actives 0.82% (n = 300,000); AID 1813, 2009; in the data active = inhibition above about 60%;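 note: H4 neuroglioblastoma cells stably carrying SNCA 5'UTR luciferase fusion; 0% = DMSO wells and 100% = positive control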
# CSC inhib: cancer stem cell viability inhibitors, primary screen, luminescence; cancer stem cell-like cells viability; inhibition, % at 7.5 µM; actives 1.1% (n = 300,000); in the data active = inhibition above about 75%; tested in HMLE shEcad cells
# Mdm2 MdmX PPI: inhibitors of human Mdm2-MdmX association, primary screen, cell-based, luminescence, split luciferase, SaOS-2, uHTS; actives 3% (n = 330,000); AID 485346, 2010; Protein Mdm4 (Homo sapiens) + E3 ubiquitin-protein ligase Mdm2 (Homo sapiens), …; SaOS-2 split-luciferase Mdm2/MdmX complementation; inhibition, % at 8 µM;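 active = inhibition of at least 50% at 8 µM in the primary screen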
# T cruzi inh: inhibitors of intracellular T. cruzi growth, primary screen, luminescence, NIH3T3 host cells | inhibition, % (concentration not given with the values) | actives 1.4% (n = 300,000) | T. cruzi beta-gal in NIH3T3, 90 h;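 active = mean inhibition across valid replicates above about 55%, limit read from the data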;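 note: signal also drops with host cell toxicity which is not excluded here; 0% = plate median of DMSO wells and 100% = zero luminescence signal; higher percent means less beta-gal luminescence so fewer parasites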
#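 assay system = mouse NIH/3T3 fibroblasts infected with β-gal-expressing T. cruzi Tulahuen C4 | input = 5,000 NIH/3T3 host cells per well | buffer or medium = DMEM plus 2% FBS | timing = 3 h host attachment, then at least 90 h co-culture | measured by = GalScreen luminescence, 60 min | evaluation = luminescence reflecting intracellular parasite burden, expressed as percent inhibition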
# Starred values were filed as active, the others as inactive; ? = inconclusive; . = not tested or not shown. Shown are actives, neighbours in structure and some others; about 5.4% of the full set was active somewhere.
SMILES,SKKanGAS inh,aSyn UTR inh,CSC inhib,Mdm2 MdmX PPI,T cruzi inh
CCOC(=O)[C@H]1[C@H]2COc3ccc(Cl)cc3[C@@H]2N2C(=O)CN(C)C(=O)[C@@]12C,.,.,0.2,10.0,.
O=c1cc(N2CCCCC2)c(-c2ccccc2)nn1Cc1ccc(Cl)cc1,94.2*,37.3,102.8*,44.0,48.4
CCCOc1ccc(C(=O)NNC(=S)NC(=O)c2cc(-c3ccc(Cl)cc3)nc3ccccc23)cc1,99.3*,9.4,70.6,29.7,32.2
O=C(NCCCN1CCN(c2ccccc2F)CC1)Nc1ccccc1[N+](=O)[O-],-4.1,11.3,-6.2,1.9,10.3
CCCc1nc(SCC(=O)N2CCCCCC2)c2c(=O)n(C)c(=O)n(C)c2n1,50.1*,7.7,-2.9,.,24.7
Cc1ccc(S(=O)(=O)NC(CC(C)C)C(=O)N2CCN(C/C=C/c3ccccc3)CC2)cc1 (centres undefined),.,.,7.1,19.9,.
CN(C)c1ccc(/C=C/C(=O)c2ccc3c(c2)OCCO3)cc1[N+](=O)[O-],-0.5,-41.3,48.8,10.7,6.8
O=C(OCC(=O)N1CCC(c2ccccc2)=N1)c1ccc([N+](=O)[O-])s1,-0.3,-14.4,-9.2,0.9,54.7*
CCOC(=O)c1cnc(-n2nc(C)cc2C)nc1Nc1ccc(OC)cc1,66.5*,36.9,-4.3,-27.5,46.8
COc1cccc(CNc2nc3ccccc3n2C(C)C)c1O,-1.3,-0.1,.,8.3,-3.8
CNC(=S)N(CCc1c(C)[nH]c2ccc(Cl)cc12)Cc1cccs1,?,-22.4,25.1,49.1,59.7*
CC1=C(C(=O)OCc2ccccc2)C(c2cccc(F)c2)NC(=O)N1 (centres undefined),-2.4,26.5,11.1,17.2,-5.3
Cc1ccc(C)c(S(=O)(=O)N2CCN(C(=O)CSC(=S)N3CCCC3)CC2)c1,-3.5,16.0,-9.0,-8.3,8.3
COc1cccc(-c2nc(NC3CCCC3)c3ccccc3n2)c1O,55.5*,5.6,61.3,34.9,29.5
O=C1S/C(=C/c2ccc(N3CCOCC3)o2)C(=O)N1Cc1ccc(F)cc1,-1.0,-6.1,10.0,10.4,44.7
O=C(Oc1coc(CSc2nnc(NC(=O)c3cccs3)s2)cc1=O)c1ccccc1,9.6,-12.6,86.3*,6.0,-9.1
COc1ccccc1NS(=O)(=O)c1cc(C(=O)NCC2CCCO2)ccc1C (centres undefined),-1.3,-9.8,-7.1,1.4,-4.5
O=C(Nc1ccccc1)/C(=C/c1ccc(O)cc1)NC(=O)c1ccco1,2.4,-1.0,-5.4,-4.8,12.8
CC(=O)NC(C)C(=O)OCC(=O)c1ccc(-c2ccccc2)cc1 (centres undefined),6.4,-8.4,-4.6,12.8,-0.3
CCN=C1S/C(=C\c2ccc(O)c(OCC)c2)C(=O)N1CC,3.1,68.2*,66.5,0.4,-25.5
COc1cc2c(cc1OC)C(c1ccc(Br)cc1)NCC2 (centres undefined),-13.6,63.3*,-15.5,25.6,57.0*
COc1cc(NC(=O)c2ccco2)c(OC)cc1NC(=O)Nc1cccc(Cl)c1,21.5,10.6,3.9,-0.7,57.0*
C=C(C)COc1ccc(-c2nc(N)ncc2-c2ccc(Cl)cc2)c(O)c1,99.0*,0.3,103.8*,34.1,47.1
CCc1c(C2(O)CCCCC2)[nH]c2c(C(=O)OC)cc(Cl)cc12,99.8*,11.3,104.9*,.,20.6
COc1ccc(NC(=O)Cn2nnc(C(=O)NCc3ccc(C)cc3)c2N)cc1OC,2.8,1.4,-12.5,14.1,7.7
SMILES,SKKanGAS inh,aSyn UTR inh,CSC inhib,Mdm2 MdmX PPI,T cruzi inh
CCOC(=O)c1cnc(-n2nc(C)cc2C)nc1NCCc1ccccc1,24.8,7.0,-16.1,15.7,55.2*
COc1cccc(Nc2nc(NCC3CCCO3)c3ccccc3n2)c1 (centres undefined),-5.3,11.8,21.0,43.2,59.9*
O=C(c1cc(-c2ccncc2)nc2ccc(Br)cc12)N1CCN(Cc2ccc3c(c2)OCO3)CC1,15.1,-2.7,-7.5,46.4,79.3*
O=c1oc2cc(Oc3ccc(C(F)(F)F)cc3[N+](=O)[O-])ccc2c2c1CCC2,-5.4,-49.8,.,12.4,9.6
O=C(Nc1ccc(Br)cc1C(=O)O)c1ccc2c(c1)C(=O)N(Cc1ccccc1)C2=O,76.0*,-1.3,12.2,11.2,-9.8
O=C1C=C(c2ccc3[nH]ccc3c2)C[C@@H](c2ccc(Cl)cc2)C1,.,.,50.6,45.5,.
CC(=O)Nc1cccc(NC(=O)c2ccc(C(=O)Nc3cccc(NC(C)=O)c3)nc2)c1,1.2,-18.4,3.4,-12.5,-16.5
CCOC(=O)CNc1nc(C(C)(C)C)nc2c1nnn2Cc1ccccc1Cl,3.4,23.8,-6.8,16.3,61.1*
COc1cc2c(cc1OC)C(C)N(C(=O)CCc1c[nH]c3ccccc13)CC2 (centres undefined),-0.1,22.2,3.4,-0.2,-7.6
CCn1c(=S)sc2c(=O)n(CC(=O)Nc3ccc(C(C)=O)cc3)c(C)nc21,-3.4,-3.2,-7.5,15.9,7.0
C=CCn1cccc(/C=C/C(=O)c2ccc(C(C)(C)C)cc2)c1=S,-4.3,-74.4,110.6*,.,13.3
COc1ccc(CCn2c(-c3ccc(OC)cc3)nc3c(c(=O)c4ccccc4n3C)c2=O)cc1,25.4,-44.7,-17.9,16.0,-7.7
CC1CCc2nc(NC(=O)c3ccco3)sc2C1 (centres undefined),6.7,88.1*,1.1,18.0,-5.5
CCCc1nc2ccccc2c(=O)n1NC(=O)c1c(O)c2cccc3c2n(c1=O)CCC3,73.0*,15.3,-10.6,35.2,3.6
O=C1C=C(Nc2ccccc2O)c2ccccc2C1=O,51.5*,55.3,99.1*,34.3,-40.5
CCSc1nc2sccc2c(=O)n1-c1ccccc1,-0.1,26.3,42.5,6.4,0.0
Cc1ccccc1Nc1c(-c2ccncc2)nc2ccc(Br)cn12,6.3,24.3,-4.3,47.4,59.4*
COc1ccc(C(=O)N2CCC(CCC(=O)Nc3cccc(C)c3)CC2)cc1,-0.3,-12.6,-5.4,39.5,-4.0
O=C(COC(=O)Cc1cn2ccsc2n1)Nc1nc2ccccc2s1,80.0*,-1.1,3.0,-25.4,10.8
Nc1ncnc(NC2CCS(=O)(=O)C2)c1[N+](=O)[O-] (centres undefined),.,-4.3,-19.4,33.0,-11.6
COc1ccc(C(=O)c2cc([N+](=O)[O-])ccc2N2CCOCC2)cc1,-4.9,?,39.9,.,15.0
Cc1ccc(CCNC(=O)CNC(=O)c2cccs2)cc1,-2.3,7.2,-2.1,17.2,-4.7
O=c1c2ccccc2sn1-c1cc(S(=O)(=O)N2CCOCC2)ccc1N1CCCC1,85.5*,-8.9,17.4,11.0,46.8
S=C(c1ccc(-c2ccccc2)cc1)N1CCOCC1,6.9,64.5*,-2.0,-6.4,8.7
CN(CCOc1ccccc1)CC(=O)Nc1ccc(S(=O)(=O)N2CCCC2)cc1,-5.9,2.3,-4.5,16.2,56.9*
Cc1ccccc1OCCn1cnc2cc([N+](=O)[O-])ccc2c1=O,7.0,-12.1,9.9,14.1,60.3*
O=S(=O)(Nc1ccc(S(=O)(=O)N2CCCC2)cc1)c1ccccc1Br,.,.,16.7,23.0,.
O=[N+]([O-])c1ccc(-n2cnc3ccccc32)c([N+](=O)[O-])c1,1.7,-7.3,-5.8,25.2,71.0*
CCOC(=O)c1ccc(NC(=S)N(Cc2cccnc2)Cc2ccco2)cc1,-1.8,17.7,.,-3.8,55.4*
